Measurements gathered from unrelated publications.
Protocols differ between the studies behind these lines. ≈ marks a conversion by molar mass, not a printed value.

For `COc1ccc(Cc2[nH]/c(=N/C(=O)C34CC5CC(CC(C5)C3)C4)n(C)c2-c2ccc(OC(=O)C3CC3)c(OC)c2)cc1`, the IC50 was 49300 nM (Hepatitis B virus; viral replication, inhibitor; HePAD38).
`Cc1c(C(N)=O)c(N)n(N)c(=O)c1C#N` gave an inhibition zone of 11 mm (Saccharomyces cerevisiae; microbial growth, well diffusion; ATCC9763; 500 µg/mL).
For `COc1ccc(Cc2[nH]/c(=N/C(=O)C34CC5CC(CC(C5)C3)C4)n(C)c2Cc2ccc(OC)c(OC)c2)cc1`, the IC50 was 240 nM (Hepatitis B virus; viral replication, inhibitor; HePAD38).
For `O=C(O)c1cn(C2CC2)c2cc(N3CCNCC3)c(F)cc2c1=O`, the MIC was 0.88 µM (≈ 0.292 µg/mL) (Shigella sonnei; microbial growth; ATCC25931).
With `O=C(NC(=S)Nc1cccc(O)c1)c1ccco1` the IC50 was 680 nM (Leishmania tropica; parasite growth, resazurin; promastigote).
The IC50 of `COc1ccc(Cc2[nH]/c(=N/C(=O)C34CC5CC(CC(C5)C3)C4)n(C)c2-c2ccc(OC(=O)c3ccc(C(F)(F)F)cc3)c(OC)c2)cc1` is reported as 5220 nM (Hepatitis B virus; viral replication, inhibitor; HePAD38).
`CC(=O)N1CCN(c2ccc(OCC3COC(Cn4ccnc4)(c4ccc(Cl)cc4Cl)O3)cc2)CC1` (stereo not shown) has an inhibition zone of 20 mm (Saccharomyces cerevisiae; microbial growth, well diffusion; ATCC9763; 500 µg/mL).
`O=C(NC(=S)Nc1nccs1)c1cccs1` gave an IC50 of 1530 nM (Leishmania tropica; parasite growth, resazurin; promastigote).
For `N#Cc1c(-c2ccc(Cl)cc2Cl)c(C(N)=O)c(N)n(N)c1=O`, the inhibition zone was 10 mm (Saccharomyces cerevisiae; microbial growth, well diffusion; ATCC9763; 500 µg/mL).
With `O=C(NC(=S)Nc1ccccn1)c1cccs1` the IC50 was 790 nM (Leishmania tropica; parasite growth, resazurin; promastigote).
